Assay outcomes: PubChem BioAssay, several laboratories
Sampled rows, rich in hits. Any-hit rate of the full collection: about 2.3%.
TRPC4 PAM: positive allosteric modulators of TRPC4, primary screen, cell-based, mouse TRPC4beta, HEK293 mu-opioid, Fluo-4 calcium; DAMGO EC20, Fluo-4 Ca2+ flux; active compounds read high; B-score at 10 µM; 310,000 compounds, 0.42% hits; AID 2227, 2009;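 active = B-score of calcium response area above 5 SD of library B-scores, with initial fluorescence ratio within 5 SD of library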;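 note: B-score of integrated fluorescence ratio over time as area under calcium response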
TRPC4 inh: inhibitors of mouse TRPC4 channel, primary screen, Fluo4 calcium, HEK293 TRPC4beta/mu-opioid cells; B-score at 10 µM; 300,000 compounds, 0.39% hits; AID 2247, 2010; DAMGO-evoked Fluo4 calcium flux; active compounds read low;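 active = B-score over 3 SD under the library average, no early fluorescence shift, positive overall ratio signal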
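System: stable TRPC4beta/mu-opioid receptor HEK293 cells; Dosing: single-point compound dosing; Measured by: Fluo4 Ca2+ flux fluorescence; Read-out basis: per-well B score of integrated baseline-normalized Fluo4 ratio.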
TRPC6 inhibitor: mouse TRPC6 channel inhibitors, primary screen, cell-based, HEK293, membrane potential dye; Short transient receptor potential channel 6 (Mus musculus), Q61143; ACh-evoked depolarization; active compounds read low; B-score at 10 µM; 310,000 compounds, 1.1% hits; AID 2553, 2010;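 active = B-score under library mean minus 3 SD, initial fluorescence not abnormally high, positive integrated signal ratio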;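 note: B-score derived from integrated fluorescence ratio over the kinetic read; more negative B-score means stronger inhibition of depolarization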
FID counter: compounds displacing fluorescent DNA intercalator, primary screen, artefact control for HCV NS3 helicase inhibitor project, biochemical, FID fluorescence; inhibition, % at 7.9 µM; DNA fluorescent intercalator displacement; 290,000 compounds, 0.17% hits; in the data active = inhibition above about 37%;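 note: 0% = vehicle and 100% = reference compound; higher means more ethidium bromide displaced from hairpin DNA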
TRPC4 agonist: activators of mouse TRPC4 channel, primary screen, Fluo4 calcium, HEK293 TRPC4beta/mu-opioid cells; Fluo4 calcium fluorescence; active compounds read high; AID 2237, 2010; Short transient receptor potential channel 4 (Mus musculus), Q9QUQ5; B-score at 10 µM; 310,000 compounds, 0.49% hits;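 active = B-score above 5 SD of library B-scores, and initial fluorescence ratio not above library mean plus 5 SD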;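 note: positive B-score marks a calcium rise read as TRPC4 activation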
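Assay system – TRPC4beta and mu-opioid receptor HEK293 stable cells · Measured by – Fluo4 fluorescence, kinetic · Schedule – dye loading 45 min room temperature, 110 s kinetic read · Read-out – B-scored integrated calcium fluorescence ratio · Controls – buffer and maximal DAMGO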
TRPC6 act: mouse TRPC6 channel activators, primary screen, cell-based, HEK293, membrane potential dye. B-score at 10 µM. 310,000 compounds, 0.13% hits. AID 2550, 2010. HEK293-TRPC6 membrane potential dye fluorescence; active compounds read high;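 active = B-score of the integrated fluorescence ratio above library mean plus 3 SD, and starting fluorescence ratio within library mean plus 5 SD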;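 note: higher score means more depolarization so channel activation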
* hit, by the source's call; i = inactive; . = no result given; ! = not confirmed by another sample.

SMILES	TRPC4 PAM	TRPC4 inh	TRPC6 inhibitor	FID counter	TRPC4 agonist	TRPC6 act
Cn1nnnc1SCCNCc1ccccc1OCc1ccc(Cl)cc1	i	-7*	i	11	i	i
Fc1cccc(Cc2noc(CN3CCSCC3)n2)c1	i	i	i	-5	i	i
COc1cccc(NC(=O)c2sc3nc(N4CCOCC4)c4c(c3c2N)CCCC4)c1	i	i	i	-47	i	i
COc1ccccc1N1CCN(CCN(C(=O)C2CCCCC2)c2ccccn2)CC1	i	i	i	.	i	i
c1ccc(CCN=C2CCCc3c2[nH]c2ccccc32)cc1	i	i	i	2	155*	i
Cc1cc(C)c(CN2CCN(Cc3ccc(C)o3)C(CCO)C2)c(-n2cccn2)c1 (configuration not stated)	i	i	i	17	77*	i
CC(=O)N1CCN(C(=O)c2ccc(C(=O)c3ccccc3)cc2)CC1	i	i	i	-7	i	i
CCC(=O)N1CCN(c2ccccc2NC(=O)COc2ccc(C(C)C)cc2)CC1	11*	i	i	-56	i	i
CCOC(=O)C1CCCN(C(=O)CCCn2nnnc2CN2CCOCC2)C1 (configuration not stated)	23*	i	i	-2	i	i
CN1CCN(NC(=O)c2cccc(S(=O)(=O)N3CCCCCC3)c2)CC1	i	i	i	8	i	i
Cc1ccccc1Cn1c(C)nc2ccc([N+](=O)[O-])cc2c1=O	i	i	i	7	i	i
O=C(COc1ccc(Br)cc1)NCCCNC(=O)c1cnccn1	i	i	i	-13	i	i
O=C(O)C1C2CCC(CC2)C1C(=O)N1CCN(Cc2ccc(F)cc2)CC1 (configuration not stated)	i	i	i	0	87*	i
Cc1ccc(NC(=O)CNCC(c2ccccc2)N(C)C)cc1F (configuration not stated)	i	i	i	13	147*	i
COc1ccc(Cn2nnnc2C(c2cc3cccc(C)c3[nH]c2=O)N2CCOCC2)cc1 (configuration not stated)	i	i	i	-19	i	i
CC(Oc1ccc(Cl)cc1Cl)c1nc(-c2ccccn2)no1 (configuration not stated)	i	-6*	i	-22	i	i
O=C(CC1CCCCC1)c1c(O)c2ccccc2oc1=O	i	i	i	-4	99*	i
CN1CCN(NC(=O)c2cccc(C(F)(F)F)c2)CC1	i	i	i	-3	53*	i
COc1ccc(NC(=O)NN2CCN(C)CC2)cc1OC	i	i	i	-3	i	i
OCCNCCSc1ccc(Cl)cc1	i	i	i	10	104*	i
O=C(Nc1ccc2c(c1)OCO2)N1CCN(c2ncc(C(F)(F)F)cc2Cl)CC1	i	i	i	-4	55*	i
O=C(CN1C(=O)c2ccccc2S1(=O)=O)c1ccc(Cl)cc1Cl	i	i	i	-14	i	i
CC1(C(=O)N2CCN(Cc3ccccc3Cl)CC2)CC1(Cl)Cl (configuration not stated)	i	i	i	-24	i	i
CCCN1CCC(=O)N(CCO)CC1	i	i	i	2	i	i
O=[N+]([O-])c1cccc(-c2nnc(-c3ccccc3F)o2)c1	i	i	i	-4	i	i
